ChEMBL document CHEMBL1144572, “Synthesis and biological evaluation of gamma-aminophosphonates as potent, subtype-selective sphingosine 1-phosphate receptor agonists and antagonists” (Bioorg Med Chem, 2007)
Active and inactive are the calls of the source. No cut-off for these calls is given here.

Columns and labels:
[1] = biological target: T1, Sphingosine 1-phosphate receptor 1 (Homo sapiens, UniProt P21453); test: Activity at human S1P1 receptor expressed in HEK293T cells by [35S]GTP-gamma-S binding assay; format: functional, cell-based; conditions: for Activity: HEK-293T
T1 sequence (P21453 whole entry): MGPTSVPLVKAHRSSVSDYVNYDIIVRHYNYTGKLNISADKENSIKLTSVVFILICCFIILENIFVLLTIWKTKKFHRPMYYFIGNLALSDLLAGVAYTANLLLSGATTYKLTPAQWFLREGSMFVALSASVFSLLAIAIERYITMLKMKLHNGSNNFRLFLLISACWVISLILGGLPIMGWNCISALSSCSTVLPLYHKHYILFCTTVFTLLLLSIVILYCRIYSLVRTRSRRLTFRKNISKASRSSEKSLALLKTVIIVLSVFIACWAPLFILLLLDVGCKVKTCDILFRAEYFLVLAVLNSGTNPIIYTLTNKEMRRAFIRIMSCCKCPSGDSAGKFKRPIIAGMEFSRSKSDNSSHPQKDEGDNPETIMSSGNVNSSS
In short: (§1)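 Individual human S1P receptor subtypes and individual G protein subunits forced into expression in HEK293T cells; receptor-dependent [γ-35S]GTP binding measured in vitro. EC50 in nM as the mean of at least three experiments.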

[2] = biological target: T2, Sphingosine 1-phosphate receptor 2 (Homo sapiens, UniProt O95136); test: Activity at human S1P2 receptor expressed in HEK293T cells by [35S]GTP-gamma-S binding assay; format: functional, cell-based; conditions: for Activity: HEK-293T; in short: as §1
T2 sequence (O95136 whole entry): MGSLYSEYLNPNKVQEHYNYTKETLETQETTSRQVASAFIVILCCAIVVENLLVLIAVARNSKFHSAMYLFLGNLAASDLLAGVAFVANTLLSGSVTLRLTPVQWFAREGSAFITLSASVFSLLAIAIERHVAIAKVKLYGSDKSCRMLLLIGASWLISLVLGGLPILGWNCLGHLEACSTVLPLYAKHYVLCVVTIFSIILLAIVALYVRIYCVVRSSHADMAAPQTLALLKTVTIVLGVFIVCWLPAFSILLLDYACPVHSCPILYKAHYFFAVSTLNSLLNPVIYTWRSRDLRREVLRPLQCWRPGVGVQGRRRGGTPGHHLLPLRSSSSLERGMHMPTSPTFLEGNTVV

[3] = biological target: T3, Sphingosine 1-phosphate receptor 3 (Homo sapiens, UniProt Q99500); test: Activity at human S1P3 receptor expressed in HEK293T cells by [35S]GTP-gamma-S binding assay; format: functional, cell-based; conditions: for Activity: HEK-293T; in short: as §1
T3 sequence (Q99500 whole entry): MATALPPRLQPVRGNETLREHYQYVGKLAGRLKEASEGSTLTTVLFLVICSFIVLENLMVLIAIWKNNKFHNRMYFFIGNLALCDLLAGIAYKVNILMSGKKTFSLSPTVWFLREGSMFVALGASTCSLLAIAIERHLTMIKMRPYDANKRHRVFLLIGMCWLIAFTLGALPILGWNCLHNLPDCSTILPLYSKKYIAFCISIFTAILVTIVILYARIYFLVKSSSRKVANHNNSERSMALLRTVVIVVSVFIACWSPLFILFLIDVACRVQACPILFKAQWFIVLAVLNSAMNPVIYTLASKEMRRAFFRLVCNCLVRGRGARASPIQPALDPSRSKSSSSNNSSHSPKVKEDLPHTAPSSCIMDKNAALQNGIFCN

[4] = biological target: T2, Sphingosine 1-phosphate receptor 2; test: Efficacy at human S1P2 receptor expressed in HEK293T cells relative to S1P; format: functional, cell-based; conditions: HEK-293T
In short: (§2)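 Individual human S1P receptor subtypes co-expressed with individual G protein subunits in HEK293T cells; [γ-35S]GTP binding. Emax normalized to the maximal activation by endogenous S1P at each receptor.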

[5] = biological target: T3, Sphingosine 1-phosphate receptor 3; test: Efficacy at human S1P3 receptor expressed in HEK293T cells relative to S1P; format: functional, cell-based; conditions: HEK-293T; in short: as §2
[6] = biological target: T1, Sphingosine 1-phosphate receptor 1; test: Efficacy at human S1P1 receptor expressed in HEK293T cells relative to S1P; format: functional, cell-based; conditions: HEK-293T; in short: as §2
[7] = biological target: T4, Sphingosine 1-phosphate receptor 4 (Homo sapiens, UniProt O95977); test: Activity at human S1P4 receptor expressed in HEK293T cells by [35S]GTP-gamma-S binding assay; format: functional, cell-based, HEK-293T; in short: as §1
T4 sequence (O95977 whole entry): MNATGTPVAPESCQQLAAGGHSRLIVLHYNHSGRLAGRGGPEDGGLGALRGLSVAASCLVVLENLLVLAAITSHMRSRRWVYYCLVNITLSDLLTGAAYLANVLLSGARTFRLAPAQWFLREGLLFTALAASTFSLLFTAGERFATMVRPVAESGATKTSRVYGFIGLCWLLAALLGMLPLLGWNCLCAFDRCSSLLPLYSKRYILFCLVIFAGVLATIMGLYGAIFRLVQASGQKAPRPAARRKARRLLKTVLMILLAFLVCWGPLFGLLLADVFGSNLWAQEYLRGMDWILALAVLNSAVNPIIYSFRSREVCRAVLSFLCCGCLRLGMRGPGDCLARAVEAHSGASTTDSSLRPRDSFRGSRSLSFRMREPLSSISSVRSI

[8] = biological target: T5, Sphingosine 1-phosphate receptor 5 (Homo sapiens, UniProt Q9H228); test: Activity at human S1P5 receptor expressed in HEK293T cells by [35S]GTP-gamma-S binding assay; format: functional, cell-based; in short: as §1
T5 sequence (Q9H228 whole entry): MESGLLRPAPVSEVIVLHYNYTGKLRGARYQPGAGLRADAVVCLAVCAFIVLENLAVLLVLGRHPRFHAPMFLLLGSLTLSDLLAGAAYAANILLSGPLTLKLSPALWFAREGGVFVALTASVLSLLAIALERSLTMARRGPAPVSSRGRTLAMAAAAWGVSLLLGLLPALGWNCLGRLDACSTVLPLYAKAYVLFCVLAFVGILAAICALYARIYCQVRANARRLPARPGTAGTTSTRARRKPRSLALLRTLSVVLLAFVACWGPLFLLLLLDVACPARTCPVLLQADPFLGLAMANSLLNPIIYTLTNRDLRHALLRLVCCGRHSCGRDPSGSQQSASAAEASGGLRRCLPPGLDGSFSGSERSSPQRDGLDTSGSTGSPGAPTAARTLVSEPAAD

[9] = biological target: T6, Sphingosine 1-phosphate receptor 4 (Homo sapiens) (UniProt O95977); test: Efficacy at human S1P4 receptor expressed in HEK293T cells relative to S1P; format: functional, cell-based; conditions: HEK-293T; in short: as §2
T6 sequence (whole entry): T4 sequence (O95977 whole entry)

[10] = biological target: T5, Sphingosine 1-phosphate receptor 5; test: Efficacy at human S1P5 receptor expressed in HEK293T cells relative to S1P; format: functional, cell-based; conditions: HEK-293T; in short: as §2
[11] = biological target: T1, Sphingosine 1-phosphate receptor 1; test: Displacement of [32P]S1P from human S1P1 receptor expressed in HEK293T cells; format: cell-based, HEK-293T
[12] = biological target: T3, Sphingosine 1-phosphate receptor 3; test: Displacement of [32P]S1P from human S1P3 receptor expressed in HEK293T cells; format: cell-based, HEK-293T
[13] = system: Mus musculus; test: Inhibition of VPC44152-evoked lymphopenia in mouse at 22 mg/kg; format: functional, organism-based; parameters: dose 22 mg/kg
[14] = system: Mus musculus; test: Effect on vascular permeability in C57BL/6 mouse assessed as capillary leakage in lung at 25 mg/kg by Evans blue extravasation assay; format: functional, organism-based; parameters: dose 25 mg/kg
In short: (§3)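 C57BL/6 mice given compound (25 mg/kg) or vehicle (2% hydroxypropyl β-cyclodextrin) two hours before 2% Evans blue dye (20 mg/kg) via jugular vein. Tissues harvested 30 min later. Dye extracted into formamide, read spectrometrically and quantified against a standard curve. n = 4 per group, mean ± SE, compared with vehicle.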

[15] = system: Mus musculus; test: Effect on vascular permeability in C57BL/6 mouse assessed as capillary leakage in kidney at 25 mg/kg by Evans blue extravasation assay; format: functional, organism-based; parameters: dose 25 mg/kg; in short: as §3

Row | Activity [1] | Activity [2] | Activity [3] | ECmax [4] | ECmax [5] | EC50 [1] [nM] | EC50 [3] [nM] | Activity [6] | EC50 [7] [nM] | Activity ([8]; HEK-293T) | ECmax [9] | ECmax [10] | EC50 [8] [nM] | EC50 [2] [nM] | Ki [11] [nM] | Ki [12] [nM] | Compound | Activity [13] | Activity [14] | Activity [15]
1 | inactive | inactive | inactive | 0 | 0 |  |  |  |  |  |  |  |  |  |  |  | CCCCCCCCc1cccc(NC(=O)[C@@H](N)CCP(=O)(O)O)c1 |  |  | 
2 |  | inactive |  | 0 | 0.3 | 1200 | 15000 | inactive |  |  |  |  |  |  |  |  | CCCCCCCCc1ccc(NC(=O)[C@@H](N)CCP(=O)(O)O)cc1 |  |  | 
3 |  | inactive | inactive | 0 | 0 | 33 |  |  | 440000 | inactive | 0.45 | 0 |  |  |  |  | CCCCCCCCc1ccc(OC[C@@H](O)CCP(=O)(O)O)cc1 |  |  | 
4 |  | inactive |  | 0 | 0.38 | 27 | 270 |  | 2300 |  | 0.8 | 0.64 | 76 |  |  |  | CCCCCCCCc1ccc(NC(=O)[C@H](N)CCP(=O)(O)O)cc1 |  |  | 
5 |  | inactive |  | 0 | 0.5 |  |  |  | 4 |  | 0.9 | 0.56 |  |  |  |  | CCCCCCCCc1ccc(CCC(N)(CO)COP(=O)(O)O)cc1 (stereo not drawn) |  |  | 
6 |  |  |  | 0.5 | 0.53 | 140 | 100 |  | 150 |  | 0.9 | 0.5 | 47 | 530 |  |  | CCCCCCCCc1ccc(OC[C@H](N)CCP(=O)(O)O)cc1 |  |  | 
7 |  |  |  | 0.47 | 0.96 | 2.1 | 23 |  |  |  |  |  |  | 490 |  |  | CCCCCCCCCCc1ccc(NC(=O)[C@H](N)CC(F)P(=O)(O)O)cc1 (stereo partly drawn) |  |  | 
8 |  | inactive | inactive | 0 | 0 | 30 |  |  | 340 |  | 1.18 | 0.61 | 41 |  |  |  | CCCCCCCCc1cccc(NC[C@H](N)CCP(=O)(O)O)c1 |  |  | 
9 | inactive | inactive | inactive | 0 | 0 |  |  |  | 6100 |  | 1.42 | 0.73 | 33 |  | 30 | 300 | CCCCCCCCc1cccc(NC(=O)[C@H](N)CCP(=O)(O)O)c1 | Active | Active | Active
10 |  | inactive | inactive | 0 | 0 | 68 |  |  | 147 |  | 0.71 | 0.41 | 31 |  |  |  | CCCCCCCCc1ccc(OC[C@@H](N)CCP(=O)(O)O)cc1 |  |  | 
11 | inactive |  | inactive |  | 0 |  |  |  |  |  |  |  |  |  |  |  | CCCCCCCc1cccc(NC(=O)[C@H](N)CCP(=O)(O)O)c1 |  |  | 
12 |  |  |  | 0.5 | 0.88 | 3.6 | 43 |  | 230 |  | 0.67 | 0.77 | 30 | 270 |  |  | CCCCCCCCCCc1ccc(NC(=O)[C@H](N)CCP(=O)(O)O)cc1 |  |  | 
